In ChEMBL document CHEMBL3392996, “Non-transpeptidase binding arylthioether β-lactams active against Mycobacterium tuberculosis and Moraxella catarrhalis” (2015):
In brackets after ≈: the same amount, converted by molar mass. Activity calls are given as the source filed them. The rule behind the calls is not given here.

Tests used:
[1] = tested on: Mycobacterium tuberculosis; assay: Antimicrobial activity against Mycobacterium tuberculosis H37Rv incubated for 48 hrs by microdilution broth method; assay type: functional
Moraxella catarrhalis [2] = assay: Antimicrobial activity against Moraxella catarrhalis clinical isolates incubated for 48 hrs by microdilution broth method; assay type: functional
Method in brief: (§1)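 Stocks in DMSO were diluted at least 10-fold into Mueller-Hinton broth, then 2-fold serially diluted in MH from 500 to 15.6 μg/ml. Bacteria were added, with DMSO-only dilution controls, and incubated at 37 °C for 48 h. Growth was scored at 24 and 48 h. MIC was the lowest concentration with no growth. Run in quadruplicate.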

Moraxella catarrhalis [3] = assay: Bactericidal activity against Moraxella catarrhalis clinical isolates incubated for 48 hrs by microdilution broth method and standard plating method; assay type: functional
Method in brief: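 Broth microdilution in Mueller-Hinton broth, 2-fold series from 500 to 15.6 μg/ml, with DMSO-only controls, 37 °C for 48 h. Wells showing no growth were plated (10 μL) on MH agar. MBC was the lowest concentration giving no growth on plating. Run in quadruplicate.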

Staphylococcus aureus = assay: Antimicrobial activity against Staphylococcus aureus ATCC 25923 incubated for 48 hrs by microdilution broth method; assay type: functional, organism-based; method in brief: as §1
Escherichia coli [4] = assay: Antimicrobial activity against extended spectrum beta-lactamase and carbapenemase producing Escherichia coli ESBL L109 incubated for 48 hrs by microdilution broth method; assay type: functional, organism-based; method in brief: as §1
Acinetobacter baumannii [5] = assay: Antimicrobial activity against extended spectrum beta-lactamase and carbapenemase producing Acinetobacter baumannii L186 incubated for 48 hrs by microdilution broth method; assay type: functional, organism-based; method in brief: as §1
Klebsiella pneumoniae [6] = assay: Antimicrobial activity against extended spectrum beta-lactamase and carbapenemase producing Klebsiella pneumoniae ESBL L174 incubated for 48 hrs by microdilution broth method; assay type: functional, organism-based; method in brief: as §1
Citrobacter freundii [7] = assay: Antimicrobial activity against AmpC producing Citrobacter freundii CITRO 21 incubated for 48 hrs by microdilution broth method; assay type: functional, organism-based; method in brief: as §1
Escherichia coli [8] = assay: Antimicrobial activity against broad spectrum beta-lactamase producing Escherichia coli GB 8 incubated for 48 hrs by microdilution broth method; assay type: functional, organism-based; method in brief: as §1
Escherichia coli [9] = assay: Antimicrobial activity against broad spectrum beta-lactamase producing Escherichia coli MISC 206 incubated for 48 hrs by microdilution broth method; assay type: functional, organism-based; method in brief: as §1
Pseudomonas aeruginosa = assay: Antimicrobial activity against Pseudomonas aeruginosa ATCC 27853 incubated for 48 hrs by microdilution broth method; assay type: functional, organism-based; method in brief: as §1
Escherichia coli [10] = assay: Antimicrobial activity against extended spectrum beta-lactamase and carbapenemase producing Escherichia coli ESBL L108 incubated for 48 hrs by microdilution broth method; assay type: functional, organism-based; method in brief: as §1
Klebsiella pneumoniae [11] = assay: Antimicrobial activity against AmpC producing Klebsiella pneumoniae KLEB 249 incubated for 48 hrs by microdilution broth method; assay type: functional, organism-based; method in brief: as §1
Klebsiella pneumoniae [12] = assay: Antimicrobial activity against extended spectrum beta-lactamase and carbapenemase producing Klebsiella pneumoniae KPC L133 incubated for 48 hrs by microdilution broth method; assay type: functional, organism-based; method in brief: as §1
Klebsiella pneumoniae [13] = assay: Antimicrobial activity against AmpC producing Klebsiella pneumoniae MISC 304 incubated for 48 hrs by microdilution broth method; assay type: functional, organism-based; method in brief: as §1
Enterococcus faecalis = assay: Antimicrobial activity against Enterococcus faecalis ATCC 29212 incubated for 48 hrs by microdilution broth method; assay type: functional, organism-based; method in brief: as §1
Escherichia coli [14] = assay: Antimicrobial activity against extended spectrum beta-lactamase producing Escherichia coli MISC 262 incubated for 48 hrs by microdilution broth method; assay type: functional, organism-based; method in brief: as §1
Acinetobacter baumannii [15] = assay: Antimicrobial activity against extended spectrum beta-lactamase and carbapenemase producing Acinetobacter baumannii L185 incubated for 48 hrs by microdilution broth method; assay type: functional, organism-based; method in brief: as §1
Escherichia coli [16] = assay: Antimicrobial activity against Escherichia coli ATCC 25922 incubated for 48 hrs by microdilution broth method; assay type: functional, organism-based; method in brief: as §1
Acinetobacter baumannii [17] = assay: Antimicrobial activity against extended spectrum beta-lactamase and carbapenemase producing Acinetobacter baumannii L187 incubated for 48 hrs by microdilution broth method; assay type: functional, organism-based; method in brief: as §1
[18] = tested on: Stenotrophomonas maltophilia; assay: Antimicrobial activity against metallo beta-lactamases producing Stenotrophomonas maltophilia GM24 incubated for 48 hrs by microdilution broth method; assay type: functional, organism-based; method in brief: as §1
Citrobacter freundii [19] = assay: Antimicrobial activity against extended spectrum beta-lactamase producing Citrobacter freundii Citro 314 incubated for 48 hrs by microdilution broth method; assay type: functional, organism-based; method in brief: as §1

With `O=C1CC(Sc2ccc(F)cc2F)N1C(=O)NCc1ccccc1F` (racemic) the MIC [1] was 50 µg/mL (≈ 136 µM).
`O=C1CC(Sc2cccc3ccccc23)N1C(=O)NCc1ccccc1` (racemic) gave an MIC (Moraxella catarrhalis [2]) of 200 µg/mL (≈ 552 µM), an MBC (Moraxella catarrhalis [3]) of over 200 µg/mL and an MIC [1] of over 100 µg/mL.
With `COc1ccc(SC2CC(=O)N2)cc1OC` (racemic) the MIC (Moraxella catarrhalis [2]) was 200 µg/mL (≈ 836 µM), the MBC (Moraxella catarrhalis [3]) was 200 µg/mL (≈ 836 µM) and the MIC [1] was 250 µg/mL (≈ 1040 µM).
For `O=C1CC(Sc2cccs2)N1` (racemic), the MIC (Moraxella catarrhalis [2]) was 25 µg/mL (≈ 135 µM), the MBC (Moraxella catarrhalis [3]) was 100 µg/mL (≈ 540 µM) and the MIC [1] was 6.25 µg/mL (≈ 33.7 µM).
Molecule `O=C1CC(Sc2ccc(F)c(F)c2)N1` (racemic) has an MIC (Moraxella catarrhalis [2]) of 50 µg/mL (≈ 232 µM), an MBC (Moraxella catarrhalis [3]) of 50 µg/mL (≈ 232 µM) and an MIC [1] of 50 µg/mL (≈ 232 µM).
In the case of `O=C1CC(Sc2ccc(F)cc2Cl)N1C(=O)NCc1ccccc1` (racemic), the MIC (Moraxella catarrhalis [2]) is reported as 12.5 µg/mL (≈ 34.3 µM), the MBC (Moraxella catarrhalis [3]) is reported as 25 µg/mL (≈ 68.5 µM) and the MIC [1] is reported as 25 µg/mL (≈ 68.5 µM).
Molecule `O=C1CC([Se]c2ccccc2)N1` (racemic) has an MIC (Moraxella catarrhalis [2]) of 6.25 µg/mL (≈ 27.6 µM), an MBC (Moraxella catarrhalis [3]) of 6.25 µg/mL (≈ 27.6 µM) and an MIC [1] of 25 µg/mL (≈ 111 µM).
Molecule `O=C1CC(Sc2cccc(C(F)(F)F)c2)N1` (racemic) has an MIC (Moraxella catarrhalis [2]) of 200 µg/mL (≈ 809 µM) and an MIC [1] of 6.25 µg/mL (≈ 25.3 µM).
`O=C1CC(Sc2ccc(F)cc2F)N1C(=O)Nc1ccccc1F` (racemic) showed an MIC [1] of 25 µg/mL (≈ 71 µM).
In the case of `O=C1CC(Sc2ccc([N+](=O)[O-])cc2)N1` (racemic), the MIC (Moraxella catarrhalis [2]) is reported as 6.25 µg/mL (≈ 27.9 µM), the MBC (Moraxella catarrhalis [3]) is reported as 12.5 µg/mL (≈ 55.7 µM) and the MIC [1] is reported as 25 µg/mL (≈ 111 µM).
With `O=C1CC(Sc2ccc(Cl)cc2Cl)N1C(=O)NCc1ccccc1` (racemic) the MIC (Moraxella catarrhalis [2]) was 3.13 µg/mL (≈ 8.21 µM), the MBC (Moraxella catarrhalis [3]) was 6.25 µg/mL (≈ 16.4 µM) and the MIC [1] was 25 µg/mL (≈ 65.6 µM).
`O=C1CC(Sc2ccc(F)cc2Cl)N1C(=O)NC(c1ccccc1)c1ccccc1` (racemic) gave an MIC (Moraxella catarrhalis [2]) of over 200 µg/mL, an MBC (Moraxella catarrhalis [3]) of over 200 µg/mL and an MIC [1] of 50 µg/mL (≈ 113 µM).
Work on `O=C1CC(Sc2ccc([N+](=O)[O-])cc2)N1C(=O)NCc1ccccc1` (racemic) yielded an MIC (Moraxella catarrhalis [2]) of 3.12 µg/mL (≈ 8.74 µM), an MBC (Moraxella catarrhalis [3]) of 25 µg/mL (≈ 70 µM) and an MIC [1] of 25 µg/mL (≈ 70 µM).
Work on `COc1ccc(SC2CC(=O)N2C(=O)NCc2ccccc2)cc1` (racemic) yielded an MIC (Moraxella catarrhalis [2]) of 200 µg/mL (≈ 584 µM), an MBC (Moraxella catarrhalis [3]) of 200 µg/mL (≈ 584 µM) and an MIC [1] of 125 µg/mL (≈ 365 µM).
Work on `O=C1CC(Sc2ccc(F)cc2F)N1C(=O)NCc1ccccc1` (racemic) yielded an MIC (Moraxella catarrhalis [2]) of 1.63 µg/mL (≈ 4.68 µM), an MBC (Moraxella catarrhalis [3]) of 1.63 µg/mL (≈ 4.68 µM) and an MIC [1] of 100 µg/mL (≈ 287 µM).
With `O=C1CC(Sc2cccc(F)c2)N1C(=O)NCc1ccccc1` (racemic) the MIC (Staphylococcus aureus) was “inactive”, the MIC (Escherichia coli [4]) was “inactive” and the MIC (Acinetobacter baumannii [5]) was “inactive”. For the same molecule, the MIC (Klebsiella pneumoniae [6]) was “inactive”, the MIC (Moraxella catarrhalis [2]) was 25 µg/mL (≈ 75.7 µM) and the MIC (Citrobacter freundii [7]) was “inactive”. The MIC (Escherichia coli [8]) was “inactive”, the MIC (Escherichia coli [9]) was “inactive” and the MIC (Pseudomonas aeruginosa) was “inactive”. For the same molecule, the MIC (Escherichia coli [10]) was “inactive”, the MIC (Klebsiella pneumoniae [11]) was “inactive” and the MIC (Klebsiella pneumoniae [12]) was “inactive”. The MIC (Klebsiella pneumoniae [13]) was “inactive”, the MIC (Enterococcus faecalis) was “inactive” and the MIC (Escherichia coli [14]) was “inactive”. The MIC (Acinetobacter baumannii [15]) was “inactive”, the MIC (Escherichia coli [16]) was “inactive” and the MIC (Acinetobacter baumannii [17]) was “inactive”. For the same molecule, the MIC [18] was “inactive”, the MIC (Citrobacter freundii [19]) was “inactive” and the MBC (Moraxella catarrhalis [3]) was 100 µg/mL (≈ 303 µM).
`O=C1CC(Sc2ccc(F)cc2)N1C(=O)NC(c1ccccc1)c1ccccc1` (racemic) showed an MIC (Moraxella catarrhalis [2]) of over 200 µg/mL, an MBC (Moraxella catarrhalis [3]) of over 200 µg/mL and an MIC [1] of over 100 µg/mL.
`COc1ccc(OC)c(SC2CC(=O)N2C(=O)NCc2ccccc2)c1` (racemic) showed an MIC (Moraxella catarrhalis [2]) of 100 µg/mL (≈ 268 µM), an MBC (Moraxella catarrhalis [3]) of 200 µg/mL (≈ 537 µM) and an MIC [1] of 50 µg/mL (≈ 134 µM).
With `O=C1CC(Sc2ccccc2)N1C(=O)NC(c1ccccc1)c1ccccc1` (racemic) the MIC [1] was 50 µg/mL (≈ 129 µM).
`O=C1CC(Sc2cccs2)N1C(=O)NCc1ccccc1` (racemic) showed an MIC (Moraxella catarrhalis [2]) of 50 µg/mL (≈ 157 µM), an MBC (Moraxella catarrhalis [3]) of 100 µg/mL (≈ 314 µM) and an MIC [1] of 6.25 µg/mL (≈ 19.6 µM).
`O=C1CC(Sc2ccc(F)cc2)N1` (racemic) was tested, and the MIC (Moraxella catarrhalis [2]) was over 200 µg/mL and the MIC [1] was over 100 µg/mL.
Work on `O=C1CC(Oc2ccc(C(F)(F)F)cc2)N1C(=O)NCc1ccccc1` (racemic) yielded an MIC (Moraxella catarrhalis [2]) of 50 µg/mL (≈ 137 µM), an MBC (Moraxella catarrhalis [3]) of over 200 µg/mL and an MIC [1] of 125 µg/mL (≈ 343 µM).
For `O=C1CC(Sc2ccc(F)cc2Cl)N1` (racemic), the MIC (Moraxella catarrhalis [2]) was 12.5 µg/mL (≈ 54 µM), the MBC (Moraxella catarrhalis [3]) was 50 µg/mL (≈ 216 µM) and the MIC [1] was 25 µg/mL (≈ 108 µM).
`C=CCSC1CC(=O)N1` (racemic) showed an MIC (Moraxella catarrhalis [2]) of over 200 µg/mL and an MIC [1] of over 200 µg/mL.
With `O=C1CC(Sc2ccccc2C(F)(F)F)N1` (racemic) the MIC (Moraxella catarrhalis [2]) was 1.5 µg/mL (≈ 6.07 µM), the MBC (Moraxella catarrhalis [3]) was 1.5 µg/mL (≈ 6.07 µM) and the MIC [1] was at least 100 µg/mL.
For `CCNC(=O)N1C(=O)CC1Sc1ccc(F)cc1F` (racemic), the MIC [1] was over 100 µg/mL.
`O=C1CC(Sc2ccc(F)cc2)N1C(=O)NCC(c1ccccc1)c1ccccc1` (racemic) showed an MIC (Moraxella catarrhalis [2]) of over 200 µg/mL, an MBC (Moraxella catarrhalis [3]) of over 200 µg/mL and an MIC [1] of over 100 µg/mL.
`O=C1CC(Sc2ccc(C(F)(F)F)cc2)N1` (racemic) was tested, and the MIC (Moraxella catarrhalis [2]) was 100 µg/mL (≈ 404 µM), the MBC (Moraxella catarrhalis [3]) was 100 µg/mL (≈ 404 µM) and the MIC [1] was 12.5 µg/mL (≈ 50.6 µM).
`O=C1CC(Oc2ccc([N+](=O)[O-])cc2)N1C(=O)NCc1ccccc1` (racemic) was tested, and the MIC (Moraxella catarrhalis [2]) was 6.25 µg/mL (≈ 18.3 µM), the MBC (Moraxella catarrhalis [3]) was 6.25 µg/mL (≈ 18.3 µM) and the MIC [1] was 250 µg/mL (≈ 732 µM).
